Compound activity as filed in PubChem BioAssay.
A selection: hits, their analogues and other compounds. The true share with any hit is near 0.72%.
mIAP act – activators of mouse IAP, primary screen, biochemical, luminescence, uHTS | 330,000 compounds, 0.24% hits | muIAP, CDP-Star luminescence, 30 min; active compounds read high; 1 = vehicle-only enzyme signal, 0 = enzyme-free wells | intestinal alkaline phosphatase [Mus musculus] | activation factor at 10 µM | AID 2805, 2010;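 active = activation factor of at least 2 at 20 µM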
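Assay system: mouse IAP enzyme; Reagent: CDP-Star chemiluminescent phosphatase substrate; Compound: DMSO-dissolved test compounds; Incubation: 30 min, room temperature; Technique: luminescence from enzymatic CDP-Star hydrolysis; Controls: DMSO-only wells and no-enzyme negative control.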
bIAP act – bovine intestinal alkaline phosphatase activators, primary screen, biochemical, bovine IAP, CDP-star luminescence | purified bovine IAP, 30 min; active compounds read high; fold of DMSO-control signal, blank-subtracted | alkaline phosphatase, intestinal [Bos taurus] | activation factor at 20 µM | 200,000 compounds, 0.17% hits;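 active = activation factor of 2 or more at 20 µM, a signal rise over negative controls twice the positive control's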
hIAP block – human IAP inhibitors, primary screen, biochemical, luminescence, uHTS | Intestinal-type alkaline phosphatase (Homo sapiens), P09923 | purified IAP, CDP-Star luminescence, 30 min | inhibition, % at 10 µM | 330,000 compounds, 0.12% hits | AID 2544, 2010;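 active = inhibition reaching a set limit with compound at 10 µM in the primary screen, cut at about 35% in these data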;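 also: plate controls were DMSO wells with enzyme for no effect and no-enzyme buffer wells for full effect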
Target sequence (P09923 whole entry, looked up): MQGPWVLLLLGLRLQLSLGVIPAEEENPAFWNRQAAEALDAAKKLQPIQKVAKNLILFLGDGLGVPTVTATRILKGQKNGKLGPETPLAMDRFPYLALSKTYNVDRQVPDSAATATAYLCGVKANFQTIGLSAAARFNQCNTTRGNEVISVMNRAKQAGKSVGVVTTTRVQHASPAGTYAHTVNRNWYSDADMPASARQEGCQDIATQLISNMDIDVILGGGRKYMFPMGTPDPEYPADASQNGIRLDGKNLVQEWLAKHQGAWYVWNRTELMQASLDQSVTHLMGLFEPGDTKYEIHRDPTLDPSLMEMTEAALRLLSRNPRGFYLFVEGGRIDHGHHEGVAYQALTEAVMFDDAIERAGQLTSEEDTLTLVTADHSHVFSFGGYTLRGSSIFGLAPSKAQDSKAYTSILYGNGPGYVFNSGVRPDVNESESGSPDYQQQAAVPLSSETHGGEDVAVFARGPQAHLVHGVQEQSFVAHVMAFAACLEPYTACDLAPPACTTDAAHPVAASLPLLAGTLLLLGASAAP
mIAP inh – inhibitors of mouse IAP, primary screen, biochemical, luminescence, uHTS | intestinal alkaline phosphatase [Mus musculus] | purified mouse IAP, CDP-Star luminescence, 30 min | inhibition, % at 10 µM | 330,000 compounds, 0.2% hits | AID 2806, 2010;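 active = inhibition of at least 40% at 10 µM in the primary screen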;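 also: plate controls were DMSO with enzyme for no effect and no enzyme wells for full effect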
bIAP inhibitor – bovine intestinal alkaline phosphatase inhibitors, primary screen, selectivity assay for TNAP inhibitor project, biochemical, bovine IAP, CDP-star luminescence; inhibition, % at 20 µM; alkaline phosphatase, intestinal [Bos taurus]; purified bovine IAP, 30 min; 190,000 tested, under 10 active;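 active = over 50% inhibition of intestinal alkaline phosphatase at 20 µM in the single-dose screen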
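Assay system – bovine IAP enzyme · Quantity – bovine IAP at 1/65,000,000 final dilution · Detection – CDP-star luminescence signal · Times – 30 min reaction at room temperature · Also added – CDP-star substrate at 30 µM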
hIAP act – human IAP activators, primary screen, biochemical, luminescence, uHTS; Intestinal-type alkaline phosphatase (Homo sapiens), P09923; purified human IAP, CDP-Star luminescence, 30 min; active compounds read high; 1 = vehicle-only enzyme, 0 = enzyme-free background; 330,000 compounds, 0.16% hits; AID 2524, 2010; activation factor at 10 µM;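 active = activation factor of the enzyme at least 2-fold when tested at 20 µM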
mIAP inh conf – inhibitors of mouse IAP, confirmation, biochemical, luminescence, single concentration; shares compounds with mIAP inh; inhibition, % at 10 µM; purified mouse IAP, CDP-Star luminescence, 30 min; 11,000 compounds, 4.7% hits;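 active = inhibition of at least 40% at 10 µM in either of the two replicates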;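 also: plate controls were DMSO wells with enzyme for no effect and buffer wells lacking enzyme for full effect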
* marks the source's active call; other numbers are inactive results.

`Cc1ccc(NC(=O)NC2(C(=O)NCc3ccccc3)CCCCC2)cc1` gave mIAP act 2.7*, bIAP act 0.9, hIAP block 20, mIAP inh -175, bIAP inhibitor 8, hIAP act 0.81 and mIAP inh conf -131.
O=C(Nc1ccc(-n2ccc(C(F)(F)F)n2)cc1)Nc1cccc(Cl)c1 was read as mIAP act 2.8*, hIAP block -2, mIAP inh -178, hIAP act 1 and mIAP inh conf -92.
For CCC(C)NC(=O)Nc1ccc2c(c1)N(C)C(=O)c1ccccc1S2 (stereo not drawn) the results were mIAP act 3.4*, bIAP act 3.6*, hIAP block -6, mIAP inh -240, bIAP inhibitor -260, hIAP act 1.1 and mIAP inh conf -100.
`N#Cc1c2c(c(NCc3ccco3)n3c1nc1ccccc13)CCC2` gave mIAP act 0.49, bIAP act 0.9, hIAP block -11, mIAP inh 50*, bIAP inhibitor 12, hIAP act 1.1 and mIAP inh conf 57*.
Screening CN(CC(=O)Nc1cccc(Cl)c1)S(=O)(=O)c1ccc2[nH]c(=O)oc2c1 returned mIAP act 0.42, hIAP block 13, mIAP inh 58*, hIAP act 0.87 and mIAP inh conf 74*.
Screening O=C(O)/C=C\c1cc2c(cc1[N+](=O)[O-])OCO2 returned mIAP act 0.58, hIAP block -16, mIAP inh 42*, hIAP act 1.2 and mIAP inh conf 45*.
Screening CC(=O)CCc1ccc(OCC(=O)Nc2cccc(S(=O)(=O)N(C)c3ccccc3)c2)cc1 returned mIAP act 1, hIAP block 8, mIAP inh -2 and hIAP act 0.92.
Screening CC(C)(C)c1nc(NC(=O)Nc2ccccc2)sc1Br returned mIAP act 2.9*, bIAP act 1, hIAP block 5, mIAP inh -192, bIAP inhibitor -2, hIAP act 0.95 and mIAP inh conf -112.
`COc1ccc(NC(=O)CN2CCCC2c2cccs2)cc1S(=O)(=O)N1CCCCC1` (stereo not drawn) gave mIAP act 1.1, hIAP block 2, mIAP inh -11 and hIAP act 0.98.
C=CCn1c(=O)/c(=C\c2ccccn2)s/c1=C(/C#N)C(=O)NCC1CCCO1 (stereo not drawn) was read as mIAP act 0.93, bIAP act 1.1, hIAP block 8, mIAP inh 7, bIAP inhibitor -6 and hIAP act 0.92.
For Cc1cc(C(=O)OCC(=O)NC(C)c2ccc(F)cc2)c(C)o1 (stereo not drawn) the results were mIAP act 1.1, hIAP block -24, mIAP inh -12 and hIAP act 1.2.
COc1cc2c(C(=O)N(C)c3ccc(F)cc3)cn(C)c(=O)c2cc1OC was read as mIAP act 0.99, hIAP block 11, mIAP inh 1 and hIAP act 0.89.
Screening S=c1[nH]nc(-c2cccnc2)n1/N=C/C=C/c1ccco1 returned mIAP act 0.53, bIAP act 1, hIAP block 3, mIAP inh 47*, bIAP inhibitor 3, hIAP act 0.97 and mIAP inh conf 60*.
For O=C(O)COc1ccccc1Cc1ccccc1 the results were mIAP act 0.97, bIAP act 1, hIAP block -11, mIAP inh 3, bIAP inhibitor 4 and hIAP act 1.1.
For COc1ccccc1CNC(=O)C1(NC(=O)Nc2ccc(C)cc2)CCCCC1 the results were mIAP act 5.9*, bIAP act 4.9*, hIAP block -183, mIAP inh -490, bIAP inhibitor -386, hIAP act 2.8* and mIAP inh conf -244.
CC(NC(=O)Nc1ccccc1)C(c1cccs1)N1CCOCC1 (stereo not drawn) was read as mIAP act 1, bIAP act 1, hIAP block 3, mIAP inh -2, bIAP inhibitor 4 and hIAP act 0.97.
Cc1cccc(NC(=S)NC2CCSc3ccccc32)c1 (stereo not drawn) was read as mIAP act 4.3*, hIAP block -1, mIAP inh -329, hIAP act 1 and mIAP inh conf -242.
Screening O=C(O)c1ccc2nc(-c3ccco3)c(-c3ccco3)nc2c1 returned mIAP act 0.52, bIAP act 1.3, hIAP block -11, mIAP inh 48*, bIAP inhibitor -25, hIAP act 1.1 and mIAP inh conf 66*.
Screening COc1ccc(C(C)NC(=S)NCc2ccc(F)cc2)cc1 (stereo not drawn) returned mIAP act 1.3, hIAP block 5, mIAP inh -33 and hIAP act 0.95.
`COc1cccc(NC(=O)NC(C)C2CC3CCC2C3)c1` (stereo not drawn) gave mIAP act 2.7*, bIAP act 1.1, hIAP block 6, mIAP inh -167, bIAP inhibitor -9, hIAP act 0.94 and mIAP inh conf -97.
COC(=O)c1cc(O)cc(OC)c1Oc1cc(C)cc(O)c1C(=O)O was read as mIAP act 0.47, hIAP block 5, mIAP inh 53*, hIAP act 0.95 and mIAP inh conf 67*.
`Cc1cc(OCC(=O)OCC(=O)Nc2cc(S(=O)(=O)N3CCOCC3)ccc2Cl)ccc1Cl` gave mIAP act 1.1, hIAP block -18, mIAP inh -5 and hIAP act 1.2.
Cc1cc(-c2nn(-c3ccccc3F)cc2CN2CCC(C(N)=O)CC2)c(C)s1 was read as mIAP act 1.1, bIAP act 1.1, hIAP block -1, mIAP inh -11, bIAP inhibitor -6 and hIAP act 1.
For Cc1noc(C)c1COc1ccc(C(=O)NNC(=O)c2ccccc2O)cc1 the results were mIAP act 0.82, hIAP block -62, mIAP inh 18 and hIAP act 1.6.
COc1ccc(CN2C3CCCC2CC(NC(=O)Nc2ccccc2C)C3)cc1 (stereo not drawn) was read as mIAP act 3*, bIAP act 0.9, hIAP block 9, mIAP inh -198, bIAP inhibitor 6, hIAP act 0.91 and mIAP inh conf -143.
COc1ccccc1CNC(=O)c1cc(-c2ccccc2)nn1Cc1cc(C)no1 was read as mIAP act 1.6, hIAP block 2, mIAP inh -57 and hIAP act 0.98.
`Cc1cc(C(=O)CCC(=O)N(C)CC(=O)Nc2ccccc2Br)c(C)s1` gave mIAP act 1, hIAP block -15, mIAP inh 0 and hIAP act 1.1.
Screening O=C(O)c1cc(-c2ccco2)[nH]n1 returned mIAP act 0.31, bIAP act 1, hIAP block -5, mIAP inh 69*, bIAP inhibitor -3, hIAP act 1.1 and mIAP inh conf 68*.
